Bioassay records from PubChem.
Only some compounds are listed: those with a hit (about 1.1% of all), similar ones and a draw of the others.
Diaph inh CS – counter-screen for diaphorase-based assays: diaphorase inhibitors and chemical oxidizers. inhibition, % at 20 µM. diaphorase resazurin-to-resorufin fluorescence, NADH, 16 min; bacterial (C. kluyveri) enzyme, not human. 0.69% of 190,000 active;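 active = primary screen inhibition at 20 µM above a set limit, cut at about 50% in these data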
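Test system: diaphorase enzyme from Clostridium kluyveri; amount: diaphorase at 0.14 U/mL in enzyme working solution; detection: fluorescence of resorufin formed from resazurin, Ex 544/Em 590 nm; times: reaction incubation of 16 min at room temperature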
Diaphorase act – activates diaphorase or chemically reduces, flagging diaphorase assay artifacts; 0.005% of 190,000 active; Diaphorase/resazurin coupled assay, resorufin fluorescence, 16 min; active compounds read high; 1 = vehicle wells, 0 = NADH-free wells; activation factor at 20 µM; AID 1229;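 active = diaphorase activity raised at least twofold by the compound at 20 µM; inactive = activation factor below 2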
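Test system: Clostridium kluyveri diaphorase, purified enzyme. Buffer or medium: 50 mM HEPES pH 7.4 buffer plus MgCl2 and Tween 20. Also added: 0.114 mM NADH and 0.1 mM resazurin, final amounts. Dosing: compound 20 µM once, DMSO 1%. Schedule: 16 min enzyme reaction, ambient temperature. Detection: fluorescence of resorufin, 544 nm excitation, 590 nm emission.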
PMI act hi M6P – activators of human phosphomannose isomerase at near-saturating mannose 6-phosphate; AID 1216; P34949; activation factor at 20 µM; coupled PMI enzyme assay, resazurin fluorescence, 20 min; active compounds read high; 1 = untreated enzyme, 0 = substrate-free blank; 0.34% of 190,000 active;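 active = activation factor of 2 or more at 20 µM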
Target sequence (P34949 whole entry, looked up): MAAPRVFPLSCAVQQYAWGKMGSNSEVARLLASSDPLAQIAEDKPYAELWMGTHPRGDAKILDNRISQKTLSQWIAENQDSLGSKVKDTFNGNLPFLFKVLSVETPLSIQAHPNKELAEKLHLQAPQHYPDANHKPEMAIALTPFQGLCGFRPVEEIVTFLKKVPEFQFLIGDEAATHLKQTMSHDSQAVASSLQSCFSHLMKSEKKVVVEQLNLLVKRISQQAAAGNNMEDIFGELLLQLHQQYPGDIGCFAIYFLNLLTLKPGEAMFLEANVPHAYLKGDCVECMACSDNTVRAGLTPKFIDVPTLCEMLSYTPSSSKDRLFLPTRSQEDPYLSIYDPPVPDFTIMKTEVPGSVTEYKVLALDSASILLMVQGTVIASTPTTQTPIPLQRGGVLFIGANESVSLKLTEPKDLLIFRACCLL
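Test system – human PMI in coupled enzyme assay · Timing – 20 min incubation at room temperature · Detection – Diaphorase-driven resazurin-to-resorufin fluorescence, excitation 544, emission 590 nm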
PMI act – increases human mannose-6-phosphate isomerase activity; P34949; purified human PMI, coupled resazurin fluorescence, 20 min; active compounds read high; 1 = vehicle control, 0 substrate-free wells; activation factor at 20 µM; 0.005% of 190,000 active; AID 1214;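 active = activation factor of 2 or more at 20 µM, relative to plate controls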
G6PDH CS – inhibits Leuconostoc G6PDH, flagging false hits in G6PDH-based assays; 0.12% of 200,000 active; inhibition, % at 5 µM; Purified L. mesenteroides G6PDH, diaphorase/resazurin coupled fluorescence, 45 min; in the data active = inhibition above about 50%
Each line names hits and unclear results; the compound was inactive in the other large screens.

Clc1cccc(Cl)c1/C=N\Nc1nccs1	none
O=C(C1=C[C@H](c2ccc(C(F)(F)F)cc2)C[C@H](OCc2ccc(CO)cc2)O1)N1CCCCCCC1	Diaph inh CS 50
COCCOC(=O)C1=C(C)NC2(O)c3ccccc3C(=O)C12O (stereo not drawn)	Diaph inh CS 74
C/C(CC(=O)N1CCN(C=O)CC1)=N\NC(=O)c1cc2ccccc2cc1O	Diaph inh CS 88
O=c1ccc2cc3c([nH]c4ccc(Br)cc43)oc-2c1O	Diaph inh CS 76
Cc1cc(C(=O)NCCN2C(=O)S/C(=C\c3cccs3)C2=O)ccc1[N+](=O)[O-]	none
O=C(c1ccc2snnc2c1)N1CCSCC1	PMI act hi M6P 2.6
CC(=O)c1cc2c(O)c(O)ccc2o1	Diaph inh CS 74, G6PDH CS 54
O=S(=O)(c1ccc(N=C2NN=C(c3cc(F)ccc3F)CS2)cc1)N1CCOCC1	PMI act hi M6P 2.3
CC(=O)Nc1ccc2c(c1)ncn2-c1ccc(C)cc1	none
O=C(NCCOc1ccc(Cl)cc1)C(=O)NCC1CCCO1 (stereo not drawn)	Diaph inh CS 51
CC(SCc1ccccc1)C(=O)N/N=C/c1ccc2c(c1)OCO2 (stereo not drawn)	none
Cc1cc(N(CC(=O)NC(C)C)S(C)(=O)=O)ccc1Br	none
O=C(/C=C/c1ccccc1)Nc1nnc(-c2ccco2)o1	none
O=[N+]([O-])c1c(NCCO)cc(N2CCCCC2)c2nonc12	Diaph inh CS 52
O=C(NCc1cccnc1)c1cccs1	none
COC(=O)c1cc(O)c(O)c(O)c1	Diaph inh CS 50
Nc1cc(-c2ccncc2)c[nH]c1=O	Diaph inh CS 66
O=C(Nc1ccccc1N1CCCC1)c1ccc(Br)o1	PMI act hi M6P 2.1
Cc1ccc(S(=O)(=O)/N=C2\C(=O)c3ccccc3C([O-])=C2n2cc[n+](CCC(C)C)c2)cc1	G6PDH CS 53
CC(C)[C@H](NC(=O)NCCc1ccc(Cl)cc1)C(=O)O	none
CC(C)(C)C(=O)N1CCN(c2c(Cl)cccc2[N+](=O)[O-])CC1	none
O=C(O)c1ccc2c(c1)C(=O)N(c1cccc(C(=O)/C=C/c3ccccc3)c1)C2=O	none
CC(=O)Nc1ccc(S(=O)(=O)Oc2ccc3c(c2)C(C)=CC(C)(C)N3)cc1	none
CC(=O)n1cc([C@H]2C=C(C(=O)N3CCN(Cc4ccc5c(c4)OCO5)CC3)O[C@@H](OCc3ccc(CO)cc3)C2)c2ccccc21	none
S=c1cnc2ccccc2[nH]1	PMI act hi M6P 2.1
CC/C(=N/Nc1ccccc1C)c1cnnc(SC)n1	PMI act hi M6P 2.3
Cc1ccc(-c2c3c(nc4sc(C(N)=O)c(N)c24)CCCC3)o1	none
COc1cccc(NC(=O)Cn2cnc3sc(C)c(S(=O)(=O)N4CCCCC4)c3c2=O)c1	none
O=c1c2cc(Br)ccc2nc(-c2ccc([N+](=O)[O-])cc2)n1O	none
OCCCNC(=S)Nc1ccc2nccnc2c1	none
COc1ccc(NC(=O)CSc2nc3c(c(-c4cccs4)c2C#N)CN(C)CC3)cc1OC	Diaph inh CS 56.7
O=C1/C(=C/c2ccco2)SC(=S)N1C1CCS(=O)(=O)C1 (stereo not drawn)	Diaph inh CS 61
CC1(CC(=O)Nc2ccccc2)NC(=S)N(c2ccccc2)N1 (stereo not drawn)	none
O=C(Nc1ccccc1N1CCCC1)c1cccnc1	PMI act hi M6P 2.1
CSc1ccccc1-c1nnc(-c2ccc(Cl)cc2Cl)o1	none
COc1cc2nc(=S)n3[nH]c(CCn4c(C)nc5ccccc54)nc3c2cc1OC	Diaph inh CS 88.8
Oc1ccc(C=Nc2ccccc2-c2nc3ccccc3[nH]2)cc1	none
O=C(NNC(=O)C1CCCN(S(=O)(=O)c2ccc3ccccc3c2)C1)C1CC1 (stereo not drawn)	none
Cc1ccc(-c2nc3sc(C(N)=O)c(N)c3c3c2CCCC3)cc1	PMI act hi M6P 2.4
FC(F)(F)c1cccc(Cn2nnnc2-c2cc(Cl)cc(Cl)c2)c1	none
COC(=O)c1c(NC(=O)c2cccc([N+](=O)[O-])c2)sc(C(N)=O)c1C	Diaph inh CS 72
CCOC(=O)c1sc2nc(-c3ccco3)c3c(c2c1N)CC(C)(C)OC3	none
CC1=CC(C)(C)Nc2ccc(OS(=O)(=O)c3ccc(C)cc3)cc21	Diaph inh CS 50
COc1ccc(NS(=O)(=O)c2ccc(C)c(NC(=O)c3ccc(C)c(S(=O)(=O)N4CCOCC4)c3)c2)cc1	Diaph inh CS 50
COc1cc(/C=N/NC(=O)CC#N)cc(Br)c1O	none
CCCCNC1=CC(=O)C(=O)c2ccccc21	G6PDH CS 60 (no result: Diaph inh CS, Diaphorase act, PMI act hi M6P, PMI act)
Cc1ccc(-c2ccc(=O)n(CC(=O)NCCN3CCCCC3C)n2)cc1 (stereo not drawn)	Diaph inh CS 53
CCc1ccc(C2CC(=O)N3CN(c4ccccc4)CSC3=C2C#N)cc1 (stereo not drawn)	Diaph inh CS 54.8
O=C(CSc1nnnn1-c1cccnc1)NCc1cccs1	none
COc1ccc(OCc2nc3c4cc(OC)c(OC)cc4nc(=S)n3[nH]2)cc1	Diaph inh CS 91.7
Cc1ccc(SCCCCN2CCNCC2)cc1	none
NC(=O)c1sc2nc3c(c(-c4ccco4)c2c1N)CCC3	Diaph inh CS 81
c1ccc(-c2ncnc3cc4n(c23)CCC4)cc1	none
COC(=O)c1cc(OC)c(OC)cc1NC(=O)Cn1nnc(-c2ccccc2Cl)n1	none
CCC(=O)OCCNc1cc(SCCC(=O)OC)c2nonc2c1[N+](=O)[O-]	Diaph inh CS 71
CCOc1ccccc1N1CSC2=C(C#N)C(c3c(OC)ccc4ccccc34)CC(=O)N2C1 (stereo not drawn)	Diaph inh CS 66.7
CC(SCc1ccccc1)C(=O)N/N=C/c1cc2c(cc1Br)OCO2 (stereo not drawn)	Diaph inh CS 51
COc1ccccc1/C=C/C=N/NC(=O)CCn1nnc2ccccc21	none
CC1CCc2sc(C(=O)OCC(=O)NCc3ccc(F)cc3)cc2C1 (stereo not drawn)	none
O=c1cc(N2CCCCC2)c2ccccc2o1	none
CN(C)C=Nc1c(Br)cc(Br)c2nonc12	Diaph inh CS 62.0
O=S(=O)(c1ccccc1)N1CCC2(CC1)OCCO2	none
Cc1ccc(/C=C2\SC(=S)N(C3CCS(=O)(=O)C3)C2=O)cc1 (stereo not drawn)	none
